Experiments:
[1] = biological target: Protease (Human immunodeficiency virus 1) (UniProt Q9YQ12); experiment: Inhibition of recombinant HIV1 protease at 10 uM by HPLC method
Method in brief: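 Recombinant HIV-1 protease with HIV-1 Protease Substrate III in 50 mM sodium acetate pH 4.9, 200 mM NaCl, 5 mM DTT, 10% glycerol; inhibitors added from DMSO (5% v/v final). Enzyme addition starts the reaction, run 3.5 min at 37 °C, then quenched with 10% TFA. Substrate conversion is read by reverse-phase C18 HPLC (5–50% acetonitrile, 0.1% TFA), against inhibitor-free 5% DMSO baseline.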

[2] = tested on: Human immunodeficiency virus 1; experiment: Antiviral activity against HIV1 assessed as inhibition of viral infection at 10 uM by cell-based assay; type: functional
[3] = tested on: Human immunodeficiency virus 1; experiment: Antiviral activity against HIV1 assessed as inhibition of viral infection by cell-based assay; type: functional, organism-based

Protease (Human immunodeficiency virus 1), sequence (Q9YQ12 as listed by the source): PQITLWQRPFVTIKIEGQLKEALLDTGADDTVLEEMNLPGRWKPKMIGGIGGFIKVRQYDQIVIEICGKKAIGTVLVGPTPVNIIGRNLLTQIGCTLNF

inhibition [1] | IC50 [3] | Compound | inhibition at 10 µM [2]
41% |  | O=C(N[C@H](CO)c1ccccc1)[C@@H](CSC[C@@H](Cc1ccccc1)C(=O)N[C@H](CO)c1ccccc1)Cc1ccccc1 | 1.4%
 | > 10 µM | CN=[S+]([O-])(C[C@H](Cc1ccccc1)C(=O)N[C@@H]1c2ccccc2C[C@@H]1O)C[C@H](Cc1ccccc1)C(=O)N[C@@H]1c2ccccc2C[C@@H]1O | 
47% |  | O=C(N[C@@H](CO)c1ccccc1)[C@@H](Cc1ccccc1)C[S+]([O-])C[C@H](Cc1ccccc1)C(=O)N[C@@H](CO)c1ccccc1 | 0%
87% |  | N=[S+]([O-])(C[C@H](Cc1ccccc1)C(=O)N[C@@H](CO)c1ccccc1)C[C@H](Cc1ccccc1)C(=O)N[C@@H](CO)c1ccccc1 | 0%
51% |  | O=C(N[C@@H](CO)c1ccccc1)[C@@H](CSC[C@@H](Cc1ccccc1)C(=O)N[C@@H](CO)c1ccccc1)Cc1ccccc1 | 15.4%
90% |  | CNC(=O)[C@H](NC(=O)[C@@H](Cc1ccccc1)C[S+]([O-])C[C@H](Cc1ccccc1)C(=O)N[C@@H](C(=O)NC)C(C)C)C(C)C | 2.1%
99% |  | CNC(=O)[C@H](NC(=O)[C@@H](Cc1ccccc1)C[S+](=N)([O-])C[C@H](Cc1ccccc1)C(=O)N[C@@H](C(=O)NC)C(C)C)C(C)C | 5.5%
87% |  | CNC(=O)[C@@H](NC(=O)[C@@H](CSC[C@@H](Cc1ccccc1)C(=O)N[C@H](C(=O)NC)C(C)C)Cc1ccccc1)C(C)C | 12.6%
54% |  | N=[S+]([O-])(C[C@H](Cc1ccccc1)C(=O)N[C@H](CO)c1ccccc1)C[C@H](Cc1ccccc1)C(=O)N[C@H](CO)c1ccccc1 | 0%
50% |  | O=C(N[C@H](CO)c1ccccc1)[C@@H](Cc1ccccc1)C[S+]([O-])C[C@H](Cc1ccccc1)C(=O)N[C@H](CO)c1ccccc1 | 2.5%

— ChEMBL document CHEMBL1157558, “Design, asymmetric synthesis, and evaluation of pseudosymmetric sulfoximine inhibitors against HIV-1 protease” (Bioorg Med Chem, 2010)
